{
  "source": "ChEMBL document CHEMBL4257452",
  "about": "“A mini-library system to investigate non-essential residues of lipid-phosphatidylserine (PS) binding peptide-peptoid hybrid PPS1” (Medchemcomm, 2017)",
  "note": "The source made the active and inactive calls. The rule behind the calls is not given here. Starred links: 1 amine or outer side, 2 acyl side, 3 side chain; linkers in the order of their positions; H or OH if unused. Positions of bridges follow the written chain, without caps; N, C: chain ends. Non-standard residues stand in square brackets, D forms with d. Residues, ends and D or L forms follow the SMILES beside them. Chains are numbered I, II in the order given. N(3,4-(MeO)2phenethyl)Gly = COc1ccc(CCNCC(=O)O)cc1OC; Gly(N-piperonyl) = O=C(O)CNCc1ccc2c(c1)OCO2; N(4-MeOBn)Gly = COc1ccc(CNCC(=O)O)cc1; N(CH2CH2NHAc)Gly = CC(=O)NCCNCC(=O)O; X3 = CC(c1ccccc1)N(CC(=O)[*:2])[*:1]; N(4-MeBn)Gly = Cc1ccc(CNCC(=O)O)cc1; N(isopentyl)Gly = CC(C)CCNCC(=O)O; NFurfurylGly = O=C(O)CNCc1ccco1; X7 = O=C(CN(c1nccs1)[*:1])[*:2]; X6 = CCC(C)N(CC(=O)[*:2])[*:1]; NAllylGly = C=CCNCC(=O)O; NcPrGly = O=C(O)CNC1CC1; Nme = COCCNCC(=O)O; Sar = CNCC(=O)O",
  "data": [
    {"tested_on": "HCC4017", "experiment": "Cytotoxicity against human HCC4017 cells assessed as reduction in cell viability at 20 uM after 24 hrs by MTS assay", "format": "functional, cell-based", "outline": "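HCC4017 cells (RPMI, 5% FBS) and HBEC-3KT normal lung cells (KSFM with recombinant human EGF and bovine pituitary extract) were plated at 10 000 cells/well in triplicate and left to adhere overnight. They were exposed to 1 or 20 μM compound for 24 h. MTS reagent was then added for 2 h and absorbance read at 490 nm. Viability is % of untreated control wells.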", "values": [
      {"smiles": "COc1ccc(CN(CC(=O)N(CCc2ccc(OC)c(OC)c2)CC(=O)NC(CCCCN)C(=O)NC(CCCCN)C(=O)NC(CCSC)C(=O)NCCCCC(NC(=O)C(CCSC)NC(=O)C(CCCCN)NC(=O)C(CCCCN)NC(=O)CN(CCc2ccc(OC)c(OC)c2)C(=O)CN(Cc2ccc(OC)cc2)C(=O)CN(C(=O)CN(Cc2ccc3c(c2)OCO3)C(=O)CNC(C)c2ccccc2)C(C)c2ccccc2)C(N)=O)C(=O)CN(C(=O)CN(Cc2ccc3c(c2)OCO3)C(=O)CNC(C)c2ccccc2)C(C)c2ccccc2)cc1", "note": "(stereo not drawn) (I: H-[X3][Gly(N-piperonyl)][X3][N(4-MeOBn)Gly][N(3,4-(MeO)2phenethyl)Gly]KKMK-NH2 / II: H-[X3][Gly(N-piperonyl)][X3][N(4-MeOBn)Gly][N(3,4-(MeO)2phenethyl)Gly]KKM; amide I:9-II:C; configuration not given here)", "Activity": "Active"},
      {"smiles": "COc1ccc(CN(CC(=O)N(CC(=O)NC(CCCCN)C(=O)NC(CCCCN)C(=O)NC(CCSC)C(=O)NCCCCC(NC(=O)C(CCSC)NC(=O)C(CCCCN)NC(=O)C(CCCCN)NC(=O)CN(Cc2ccc(C)cc2)C(=O)CN(Cc2ccc(OC)cc2)C(=O)CN(C(=O)CN(Cc2ccc3c(c2)OCO3)C(=O)CNC(C)c2ccccc2)C(C)c2ccccc2)C(N)=O)Cc2ccc(C)cc2)C(=O)CN(C(=O)CN(Cc2ccc3c(c2)OCO3)C(=O)CNC(C)c2ccccc2)C(C)c2ccccc2)cc1", "note": "(stereo not drawn) (I: H-[X3][Gly(N-piperonyl)][X3][N(4-MeOBn)Gly][N(4-MeBn)Gly]KKMK-NH2 / II: H-[X3][Gly(N-piperonyl)][X3][N(4-MeOBn)Gly][N(4-MeBn)Gly]KKM; amide I:9-II:C; configuration not given here)", "Activity": "Active"},
      {"smiles": "COc1ccc(CN(CC(=O)NC(CCCCN)C(=O)NC(CCCCN)C(=O)NC(CCSC)C(=O)NCCCCC(NC(=O)C(CCSC)NC(=O)C(CCCCN)NC(=O)C(CCCCN)NC(=O)CN(Cc2ccc(OC)cc2)C(=O)CN(Cc2ccc(OC)cc2)C(=O)CN(C(=O)CN(Cc2ccc3c(c2)OCO3)C(=O)CNC(C)c2ccccc2)C(C)c2ccccc2)C(N)=O)C(=O)CN(Cc2ccc(OC)cc2)C(=O)CN(C(=O)CN(Cc2ccc3c(c2)OCO3)C(=O)CNC(C)c2ccccc2)C(C)c2ccccc2)cc1", "note": "(stereo not drawn) (I: H-[X3][Gly(N-piperonyl)][X3][N(4-MeOBn)Gly][N(4-MeOBn)Gly]KKMK-NH2 / II: H-[X3][Gly(N-piperonyl)][X3][N(4-MeOBn)Gly][N(4-MeOBn)Gly]KKM; amide I:9-II:C; configuration not given here)", "Activity": "Active"},
      {"smiles": "COc1ccc(CN(CC(=O)N(CCNC(C)=O)CC(=O)NC(CCCCN)C(=O)NC(CCCCN)C(=O)NC(CCSC)C(=O)NCCCCC(NC(=O)C(CCSC)NC(=O)C(CCCCN)NC(=O)C(CCCCN)NC(=O)CN(CCNC(C)=O)C(=O)CN(Cc2ccc(OC)cc2)C(=O)CN(C(=O)CN(Cc2ccc3c(c2)OCO3)C(=O)CNC(C)c2ccccc2)C(C)c2ccccc2)C(N)=O)C(=O)CN(C(=O)CN(Cc2ccc3c(c2)OCO3)C(=O)CNC(C)c2ccccc2)C(C)c2ccccc2)cc1", "note": "(stereo not drawn) (I: H-[X3][Gly(N-piperonyl)][X3][N(4-MeOBn)Gly][N(CH2CH2NHAc)Gly]KKMK-NH2 / II: H-[X3][Gly(N-piperonyl)][X3][N(4-MeOBn)Gly][N(CH2CH2NHAc)Gly]KKM; amide I:9-II:C; configuration not given here)", "Activity": "Active"},
      {"smiles": "COc1ccc(CN(CC(=O)N(CCC(C)C)CC(=O)NC(CCCCN)C(=O)NC(CCCCN)C(=O)NC(CCSC)C(=O)NCCCCC(NC(=O)C(CCSC)NC(=O)C(CCCCN)NC(=O)C(CCCCN)NC(=O)CN(CCC(C)C)C(=O)CN(Cc2ccc(OC)cc2)C(=O)CN(C(=O)CN(Cc2ccc3c(c2)OCO3)C(=O)CNC(C)c2ccccc2)C(C)c2ccccc2)C(N)=O)C(=O)CN(C(=O)CN(Cc2ccc3c(c2)OCO3)C(=O)CNC(C)c2ccccc2)C(C)c2ccccc2)cc1", "note": "(stereo not drawn) (I: H-[X3][Gly(N-piperonyl)][X3][N(4-MeOBn)Gly][N(isopentyl)Gly]KKMK-NH2 / II: H-[X3][Gly(N-piperonyl)][X3][N(4-MeOBn)Gly][N(isopentyl)Gly]KKM; amide I:9-II:C; configuration not given here)", "Activity": "Active"},
      {"smiles": "C=CCN(CC(=O)NC(CCCCN)C(=O)NC(CCCCN)C(=O)NC(CCSC)C(=O)NCCCCC(NC(=O)C(CCSC)NC(=O)C(CCCCN)NC(=O)C(CCCCN)NC(=O)CN(CC=C)C(=O)CN(Cc1ccc(OC)cc1)C(=O)CN(C(=O)CN(Cc1ccc2c(c1)OCO2)C(=O)CNC(C)c1ccccc1)C(C)c1ccccc1)C(N)=O)C(=O)CN(Cc1ccc(OC)cc1)C(=O)CN(C(=O)CN(Cc1ccc2c(c1)OCO2)C(=O)CNC(C)c1ccccc1)C(C)c1ccccc1", "note": "(stereo not drawn) (I: H-[X3][Gly(N-piperonyl)][X3][N(4-MeOBn)Gly][NAllylGly]KKMK-NH2 / II: H-[X3][Gly(N-piperonyl)][X3][N(4-MeOBn)Gly][NAllylGly]KKM; amide I:9-II:C; configuration not given here)", "Activity": "Active"},
      {"smiles": "COc1ccc(CN(CC(=O)N(CC(=O)NC(CCCCN)C(=O)NC(CCCCN)C(=O)NC(CCSC)C(=O)NCCCCC(NC(=O)C(CCSC)NC(=O)C(CCCCN)NC(=O)C(CCCCN)NC(=O)CN(Cc2ccco2)C(=O)CN(Cc2ccc(OC)cc2)C(=O)CN(C(=O)CN(Cc2ccc3c(c2)OCO3)C(=O)CNC(C)c2ccccc2)C(C)c2ccccc2)C(N)=O)Cc2ccco2)C(=O)CN(C(=O)CN(Cc2ccc3c(c2)OCO3)C(=O)CNC(C)c2ccccc2)C(C)c2ccccc2)cc1", "note": "(stereo not drawn) (I: H-[X3][Gly(N-piperonyl)][X3][N(4-MeOBn)Gly][NFurfurylGly]KKMK-NH2 / II: H-[X3][Gly(N-piperonyl)][X3][N(4-MeOBn)Gly][NFurfurylGly]KKM; amide I:9-II:C; configuration not given here)", "Activity": "Active"},
      {"smiles": "COc1ccc(CN(CC(=O)N(CC(=O)NC(CCCCN)C(=O)NC(CCCCN)C(=O)NC(CCSC)C(=O)NCCCCC(NC(=O)C(CCSC)NC(=O)C(CCCCN)NC(=O)C(CCCCN)NC(=O)CN(C(=O)CN(Cc2ccc(OC)cc2)C(=O)CN(C(=O)CN(Cc2ccc3c(c2)OCO3)C(=O)CNC(C)c2ccccc2)C(C)c2ccccc2)C2CC2)C(N)=O)C2CC2)C(=O)CN(C(=O)CN(Cc2ccc3c(c2)OCO3)C(=O)CNC(C)c2ccccc2)C(C)c2ccccc2)cc1", "note": "(stereo not drawn) (I: H-[X3][Gly(N-piperonyl)][X3][N(4-MeOBn)Gly][NcPrGly]KKMK-NH2 / II: H-[X3][Gly(N-piperonyl)][X3][N(4-MeOBn)Gly][NcPrGly]KKM; amide I:9-II:C; configuration not given here)", "Activity": "Active"},
      {"smiles": "COCCN(CC(=O)NC(CCCCN)C(=O)NC(CCCCN)C(=O)NC(CCSC)C(=O)NCCCCC(NC(=O)C(CCSC)NC(=O)C(CCCCN)NC(=O)C(CCCCN)NC(=O)CN(CCOC)C(=O)CN(Cc1ccc(OC)cc1)C(=O)CN(C(=O)CN(Cc1ccc2c(c1)OCO2)C(=O)CNC(C)c1ccccc1)C(C)c1ccccc1)C(N)=O)C(=O)CN(Cc1ccc(OC)cc1)C(=O)CN(C(=O)CN(Cc1ccc2c(c1)OCO2)C(=O)CNC(C)c1ccccc1)C(C)c1ccccc1", "note": "(stereo not drawn) (I: H-[X3][Gly(N-piperonyl)][X3][N(4-MeOBn)Gly][Nme]KKMK-NH2 / II: H-[X3][Gly(N-piperonyl)][X3][N(4-MeOBn)Gly][Nme]KKM; amide I:9-II:C; configuration not given here)", "Activity": "Active"},
      {"smiles": "COc1ccc(CN(CC(=O)N(C)CC(=O)NC(CCCCN)C(=O)NC(CCCCN)C(=O)NC(CCSC)C(=O)NCCCCC(NC(=O)C(CCSC)NC(=O)C(CCCCN)NC(=O)C(CCCCN)NC(=O)CN(C)C(=O)CN(Cc2ccc(OC)cc2)C(=O)CN(C(=O)CN(Cc2ccc3c(c2)OCO3)C(=O)CNC(C)c2ccccc2)C(C)c2ccccc2)C(N)=O)C(=O)CN(C(=O)CN(Cc2ccc3c(c2)OCO3)C(=O)CNC(C)c2ccccc2)C(C)c2ccccc2)cc1", "note": "(stereo not drawn) (I: H-[X3][Gly(N-piperonyl)][X3][N(4-MeOBn)Gly][Sar]KKMK-NH2 / II: H-[X3][Gly(N-piperonyl)][X3][N(4-MeOBn)Gly][Sar]KKM; amide I:9-II:C; configuration not given here)", "Activity": "Active"},
      {"smiles": "COc1ccc(CN(CC(=O)N(CC(=O)NC(CCCCN)C(=O)NC(CCCCN)C(=O)NC(CCSC)C(=O)NCCCCC(NC(=O)C(CCSC)NC(=O)C(CCCCN)NC(=O)C(CCCCN)NC(=O)CN(C(=O)CN(Cc2ccc(OC)cc2)C(=O)CN(C(=O)CN(Cc2ccc3c(c2)OCO3)C(=O)CNC(C)c2ccccc2)C(C)c2ccccc2)C(C)c2ccccc2)C(N)=O)C(C)c2ccccc2)C(=O)CN(C(=O)CN(Cc2ccc3c(c2)OCO3)C(=O)CNC(C)c2ccccc2)C(C)c2ccccc2)cc1", "note": "(stereo not drawn) (I: H-[X3][Gly(N-piperonyl)][X3][N(4-MeOBn)Gly][X3]KKMK-NH2 / II: H-[X3][Gly(N-piperonyl)][X3][N(4-MeOBn)Gly][X3]KKM; amide I:9-II:C; configuration not given here)", "Activity": "Active"},
      {"smiles": "CCC(C)N(CC(=O)NC(CCCCN)C(=O)NC(CCCCN)C(=O)NC(CCSC)C(=O)NCCCCC(NC(=O)C(CCSC)NC(=O)C(CCCCN)NC(=O)C(CCCCN)NC(=O)CN(C(=O)CN(Cc1ccc(OC)cc1)C(=O)CN(C(=O)CN(Cc1ccc2c(c1)OCO2)C(=O)CNC(C)c1ccccc1)C(C)c1ccccc1)C(C)CC)C(N)=O)C(=O)CN(Cc1ccc(OC)cc1)C(=O)CN(C(=O)CN(Cc1ccc2c(c1)OCO2)C(=O)CNC(C)c1ccccc1)C(C)c1ccccc1", "note": "(stereo not drawn) (I: H-[X3][Gly(N-piperonyl)][X3][N(4-MeOBn)Gly][X6]KKMK-NH2 / II: H-[X3][Gly(N-piperonyl)][X3][N(4-MeOBn)Gly][X6]KKM; amide I:9-II:C; configuration not given here)", "Activity": "Active"},
      {"smiles": "COc1ccc(CN(CC(=O)N(CC(=O)NC(CCCCN)C(=O)NC(CCCCN)C(=O)NC(CCSC)C(=O)NCCCCC(NC(=O)C(CCSC)NC(=O)C(CCCCN)NC(=O)C(CCCCN)NC(=O)CN(C(=O)CN(Cc2ccc(OC)cc2)C(=O)CN(C(=O)CN(Cc2ccc3c(c2)OCO3)C(=O)CNC(C)c2ccccc2)C(C)c2ccccc2)c2nccs2)C(N)=O)c2nccs2)C(=O)CN(C(=O)CN(Cc2ccc3c(c2)OCO3)C(=O)CNC(C)c2ccccc2)C(C)c2ccccc2)cc1", "note": "(stereo not drawn) (I: H-[X3][Gly(N-piperonyl)][X3][N(4-MeOBn)Gly][X7]KKMK-NH2 / II: H-[X3][Gly(N-piperonyl)][X3][N(4-MeOBn)Gly][X7]KKM; amide I:9-II:C; configuration not given here)", "Activity": "Active"}
    ]}
  ]
}
